Laboratory results as given in ChEMBL document CHEMBL1158007, “Steroidal glycosides from the bulbs of Allium jesdianum” (J Nat Prod, 1999).
Active and inactive are the calls of the source. The calls are words filed in the database; no cut-off is given here.

Tested on: HL-60
Experiment: Cytotoxicity against human HL-60 cells after 72 hrs by MTT assay
Type: functional, cell-based
Procedure, shortened: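 HL-60 cells grown in RPMI 1640 with 10% FBS, L-glutamine, penicillin and streptomycin, seeded at 3 × 10^4 cells/mL, and preincubated 24 h at 37 °C in 5% CO2. Sample in EtOH-H2O (1:1) added to a final 0.01-10 µg/mL, with vehicle-only controls, for 72 h. MTT added for 4 h, then formazan dissolved in DMSO and read at 550 nm. IC50 taken from the dose-response curve.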

Row | Structure (SMILES) | IC50 (HL-60, 72 h) [µg/mL] | Activity
1 | C[C@@H]1CC[C@@]2(OC1)O[C@H]1C[C@H]3[C@@H]4C[C@H](O)[C@H]5C[C@@H](O[C@@H]6O[C@H](CO)[C@H](O[C@@H]7O[C@H](CO)[C@@H](O)[C@H](O[C@@H]8OC[C@@H](O)[C@H](O)[C@H]8O)[C@H]7O[C@@H]7O[C@H](CO)[C@@H](O)[C@H](O)[C@H]7O)[C@H](O)[C@H]6O)[C@H](O)C[C@]5(C)[C@H]4CC[C@]3(C)[C@H]1[C@@H]2C | > 10 | –
2 | CC(C)CC[C@H](O)[C@@H](C)[C@H]1[C@@H](O[C@@H]2O[C@H](CO)[C@@H](O)[C@H](O)[C@H]2O)C[C@H]2[C@@H]3CC=C4C[C@@H](O)C[C@@H](O[C@@H]5O[C@H](CO)[C@@H](O)[C@H](O)[C@H]5O)[C@]4(C)[C@H]3CC[C@]12C | – | inactive
3 | CC(C)CC[C@H](O)[C@@H](C)[C@H]1[C@@H](O[C@@H]2O[C@H](CO)[C@@H](O)[C@H](O)[C@H]2O)C[C@H]2[C@@H]3CC=C4C[C@@H](O)C[C@@H](O[C@@H]5O[C@@H](C)[C@H](O)[C@@H](O)[C@H]5O)[C@]4(C)[C@H]3CC[C@]12C | – | inactive
